Tests used:
[1] = folding enthalpy; higher = less favourable; fluorescence melt of hairpins on a sequencing array, two-state fit; conditions: sodium 0.088 M
Procedure, shortened: (§1)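 On a sequenced MiSeq flow cell, library hairpins with annealed Cy3 and quencher oligos were imaged for Cy3 fluorescence in 2.5 °C steps up to 60 °C, in 50 mM Na-HEPES pH 8.0, 25 mM NaCl. Normalisation used pre-quench Cy3 and control constructs. Bootstrapped two-state fits gave melting temperature and folding enthalpy, combined by inverse variance across four replicates and with fitted temperatures raised by 9.35 °C to match UV melts.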

[2] = melting temperature; fluorescence melt of hairpins on a sequencing array, two-state fit, raised by 9.35 °C to match UV melts; conditions: sodium 0.088 M
Procedure, shortened: as §1

GAAGCCGAAAGGCAGTTC ((((((....)))..)))
folding enthalpy [1]: -9.04 kcal/mol
Tm [2]: 30 °C

GGATTTGGAAACGAATCC (((((.(....).)))))
folding enthalpy [1]: -34.9 kcal/mol
Tm [2]: 46.1 °C

GCAGAAGAAATTCTGC ((((((....))))))
folding enthalpy [1]: -32.6 kcal/mol
Tm [2]: 52.9 °C

GGGCCTGGAAACGGGCCC (((((.(....).)))))
folding enthalpy [1]: -38.7 kcal/mol
Tm [2]: 68.9 °C

GCTCTCGAAAGAGTAGC ((((((....))).)))
folding enthalpy [1]: -27.8 kcal/mol
Tm [2]: 47.2 °C

GTCTATACGAAAGTAGAC (((..(((....))))))
folding enthalpy [1]: -21.8 kcal/mol
Tm [2]: 36.7 °C

GCGAGGTGTCGC ((((....))))
folding enthalpy [1]: -5.64 kcal/mol
Tm [2]: 65.7 °C

GCCAAGCGAAAGCTTTGC ((.((((....)))).))
folding enthalpy [1]: -21.4 kcal/mol
Tm [2]: 53.4 °C

GAACGTGGAAACATGTTC ((((.((....)).))))
folding enthalpy [1]: -36.2 kcal/mol
Tm [2]: 47.2 °C

GACCCGGGAAACCAGGCC (.((.((....)).)).)
folding enthalpy [1]: -10.8 kcal/mol
Tm [2]: 24.7 °C

GGTGCAGGAAACTGCGTC (..((((....))))..)
folding enthalpy [1]: -10.3 kcal/mol
Tm [2]: 35.6 °C

GGTGACGGAAACGTTACC (((.(((....))).)))
folding enthalpy [1]: -38.5 kcal/mol
Tm [2]: 53 °C

GGAACAACGAAAGTTTCC (((..(((....))))))
folding enthalpy [1]: -15.5 kcal/mol
Tm [2]: 29.9 °C

GATCTAGTTTTAGATC ((((((....))))))
folding enthalpy [1]: -32.3 kcal/mol
Tm [2]: 42.3 °C

GATCGCGAGTGCGATC ((((((....))))))
folding enthalpy [1]: -33.8 kcal/mol
Tm [2]: 66.3 °C

GAGAATGGAAACATTTTC ((.((((....)))).))
folding enthalpy [1]: -14.8 kcal/mol
Tm [2]: 29.4 °C

GACCTGGGAAACCGGGTC ((((.((....)).))))
folding enthalpy [1]: -44.8 kcal/mol
Tm [2]: 57.1 °C

GATCGACATATCGATC ((((((....))))))
folding enthalpy [1]: -43.4 kcal/mol
Tm [2]: 51.7 °C

GATAGGGGAAACTCTATC (((((.(....).)))))
folding enthalpy [1]: -31.2 kcal/mol
Tm [2]: 35.7 °C

GAACGAGGAAACCCGTTC (((((.(....).)))))
folding enthalpy [1]: -33.5 kcal/mol
Tm [2]: 45.9 °C

GATTACGAAAGTATGATC ((((((....)))..)))
folding enthalpy [1]: -6.67 kcal/mol
Tm [2]: 14.5 °C

GTGAAGTCGAAAGACCAC (((..(((....))))))
folding enthalpy [1]: -23.9 kcal/mol
Tm [2]: 38.3 °C

GCGCTGCGAAAGCGACGC (((..((....))..)))
folding enthalpy [1]: -26.8 kcal/mol
Tm [2]: 63.7 °C

GCTCAACGAAAGTTCAGC (((.(((....))).)))
folding enthalpy [1]: -23.6 kcal/mol
Tm [2]: 37.6 °C

GGGCCCGAAAGGGGACCC ((((((....)))..)))
folding enthalpy [1]: -14.4 kcal/mol
Tm [2]: 65.1 °C

GATCCAACTGTGGATC ((((((....))))))
folding enthalpy [1]: -32.6 kcal/mol
Tm [2]: 49.1 °C

GTCGGCGGAAACGCTGGC (.(.(((....))).).)
folding enthalpy [1]: -21.2 kcal/mol
Tm [2]: 50.5 °C

GATCTTACGAAGATC ((((((...))))))
folding enthalpy [1]: -34.6 kcal/mol
Tm [2]: 42.9 °C

GCGTTGCACGC ((((...))))
folding enthalpy [1]: -23 kcal/mol
Tm [2]: 59.4 °C

GATCTTGCCAAAGATC ((((((....))))))
folding enthalpy [1]: -39 kcal/mol
Tm [2]: 55 °C

GGTTGTCCGAAAGGAACC (((..(((....))))))
folding enthalpy [1]: -14.5 kcal/mol
Tm [2]: 31.2 °C

GCTGCGCGAAAGCTGAGC (((..((....))..)))
folding enthalpy [1]: -13.2 kcal/mol
Tm [2]: 43.8 °C

GATCCCGGGGGGGATC ((((((....))))))
folding enthalpy [1]: -33.7 kcal/mol
Tm [2]: 62 °C

GGCTAAGGAAACTTAGTC (.(((((....))))).)
folding enthalpy [1]: -36.7 kcal/mol
Tm [2]: 42.4 °C

GGGGTTGAAAAACCCC ((((((....))))))
folding enthalpy [1]: -34.5 kcal/mol
Tm [2]: 66.7 °C

GGATTTGGAAACAGATCC ((((.((....)).))))
folding enthalpy [1]: -30.7 kcal/mol
Tm [2]: 41.5 °C

GATCACGAAAGTGAAATC ((((((....)))..)))
folding enthalpy [1]: -10.7 kcal/mol
Tm [2]: 30.2 °C

GTGCGAGGAAACTCACAC (((.(((....))).)))
folding enthalpy [1]: -34.2 kcal/mol
Tm [2]: 45.8 °C

GACCCCGGAAACGGAGTC (((.(((....))).)))
folding enthalpy [1]: -31.4 kcal/mol
Tm [2]: 47.2 °C

GTTAAACGAAAGTTAAC (((.(((....))))))
folding enthalpy [1]: -17.2 kcal/mol
Tm [2]: 34.6 °C

GATCATAAGATGATC ((((((...))))))
folding enthalpy [1]: -31.1 kcal/mol
Tm [2]: 46.6 °C

GTGGGTGGAAACACCCGC (.(((((....))))).)
folding enthalpy [1]: -22.7 kcal/mol
Tm [2]: 63.3 °C

GTTTCCGAAAGGAGGAAC ((((((....)))..)))
folding enthalpy [1]: -9.8 kcal/mol
Tm [2]: 27.4 °C

GGTCGGGGAAACCTGACC ((((.((....)).))))
folding enthalpy [1]: -37.5 kcal/mol
Tm [2]: 57.2 °C

GCGAGCGGAAACGCTCAC (.(((((....))))).)
folding enthalpy [1]: -12.3 kcal/mol
Tm [2]: 50.6 °C

GTGCCTGGAAACAGGCGC (.(((((....))))).)
folding enthalpy [1]: -20.3 kcal/mol
Tm [2]: 65 °C

Source: the array DNA melting data of Ke et al. (doi:10.1101/2024.01.08.574731)
